Reference: ChEMBL document CHEMBL2401735, “Synthesis and cytotoxicity of novel (thiazol-2-yl)hydrazine derivatives as promising anti-Candida agents” (Eur J Med Chem, 2013)
Converted amounts (≈) assume the structure as drawn.

Columns and labels:
Escherichia coli = assay: Antibacterial activity against Escherichia coli assessed as growth inhibition after 18 to 22 hrs by broth microdilution method; assay type: functional
Procedure, shortened: (§1)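 Bacterial isolates subcultured for purity, identified conventionally. Broth microdilution per NCCLS in Mueller-Hinton II broth; plates with growth control (no compound) and medium-only control, incubated 18-22 h at 35 °C. MIC taken as lowest concentration giving complete growth inhibition by unaided eye.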

Candida albicans = assay: Anticandida activity against Candida albicans clinical isolate assessed as growth inhibition after 24 hrs by broth microdilution method; assay type: functional
Procedure, shortened: (§2)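 Clinical Candida isolates subcultured for purity and optimal growth before testing; compounds dissolved in DMSO. Broth microdilution per NCCLS in Sabouraud dextrose broth, serial dilutions, inoculum about 10³/mL, with growth control and medium-only control; 24 h incubation at 37 °C. MIC is the lowest concentration giving complete visible inhibition.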

Klebsiella oxytoca = assay: Antibacterial activity against Klebsiella oxytoca assessed as growth inhibition after 18 to 22 hrs by broth microdilution method; assay type: functional; procedure, shortened: as §1
Nakaseomyces glabratus = assay: Anticandida activity against Candida glabrata clinical isolate assessed as growth inhibition after 24 hrs by broth microdilution method; assay type: functional; procedure, shortened: as §2
Candida tropicalis = assay: Anticandida activity against Candida tropicalis clinical isolate assessed as growth inhibition after 24 hrs by broth microdilution method; assay type: functional; procedure, shortened: as §2
Candida parapsilosis = assay: Anticandida activity against Candida parapsilosis clinical isolate assessed as growth inhibition after 24 hrs by broth microdilution method; assay type: functional; conditions: Lodderomyces parapsilosis; procedure, shortened: as §2
Enterobacter sp. = assay: Antibacterial activity against Enterobacter spp. assessed as growth inhibition after 18 to 22 hrs by broth microdilution method; assay type: functional; procedure, shortened: as §1
Proteus mirabilis = assay: Antibacterial activity against Proteus mirabilis assessed as growth inhibition after 18 to 22 hrs by broth microdilution method; assay type: functional; procedure, shortened: as §1
Enterococcus faecalis = assay: Antibacterial activity against […] assessed as growth inhibition after 18 to 22 hrs by broth microdilution method; assay type: functional; procedure, shortened: as §1
Pichia kudriavzevii = assay: Anticandida activity against Candida krusei clinical isolate assessed as growth inhibition after 24 hrs by broth microdilution method; assay type: functional; procedure, shortened: as §2
Staphylococcus aureus = assay: Antibacterial activity against Staphylococcus aureus assessed as growth inhibition after 18 to 22 hrs by broth microdilution method; assay type: functional; procedure, shortened: as §1
[Candida] sake = Anticandida activity against Candida sake clinical isolate assessed as growth inhibition after 24 hrs by broth microdilution method; assay type: functional; conditions: Fermentozyma sake; procedure, shortened: as §2
Staphylococcus warneri = assay: Antibacterial activity against Staphylococcus warneri assessed as growth inhibition after 18 to 22 hrs by broth microdilution method; assay type: functional; procedure, shortened: as §1
[1] = system: Streptococcus alpha-hemolyticus; assay: Antibacterial activity against Streptococcus alpha-hemolyticus assessed as growth inhibition after 18 to 22 hrs by broth microdilution method
[2] = Cytotoxicity against human Hep2 cells assessed as cell survival fraction at 50 ug/ml after 24 hrs by trypan blue exclusion assay (reference value: 97 to 98%); assay type: cell-based; conditions: HEp-2 cells, read-out: Survival
[3] = Cytotoxicity against human Hep2 cells assessed as reduction of cell viability after 24 hrs by trypan blue exclusion assay; assay type: cell-based; conditions: HEp-2 cells
Procedure, shortened: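 Hep2 cells in DMEM with 10% FBS, penicillin-streptomycin, 5% CO₂, 37 °C. Cells at 1 × 10⁵/mL exposed 24 h to seven concentrations (0.005-100 µg/mL), DMSO ≤0.5% final; controls were medium alone, DMSO, and 1 mM sodium nitroprusside. Cells scraped, allowed 30 min recovery, mixed 1:1 with 0.4% trypan blue, counted by hemocytometer by two operators.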

[4] = Cytotoxicity against human Hep2 cells assessed as cell survival fraction at 100 ug/ml after 24 hrs by trypan blue exclusion assay (reference value: 97 to 98%); assay type: cell-based; conditions: HEp-2 cells, read-out: Survival
[5] = Cytotoxicity against human Hep2 cells assessed as cell survival fraction at 0.05 ug/ml after 24 hrs by trypan blue exclusion assay (reference value: 97 to 98%); assay type: cell-based; conditions: HEp-2 cells, read-out: Survival
[6] = Cytotoxicity against human Hep2 cells assessed as cell survival fraction at 0.5 ug/ml after 24 hrs by trypan blue exclusion assay (reference value: 97 to 98%); assay type: cell-based; conditions: HEp-2 cells, read-out: Survival
[7] = Cytotoxicity against human Hep2 cells assessed as cell survival fraction at 0.005 ug/ml after 24 hrs by trypan blue exclusion assay (reference value: 97 to 98%); assay type: cell-based; conditions: HEp-2 cells, read-out: Survival
[8] = Cytotoxicity against human Hep2 cells assessed as cell survival fraction at 10 ug/ml after 24 hrs by trypan blue exclusion assay (reference value: 97 to 98%); assay type: cell-based; conditions: HEp-2 cells, read-out: Survival
[9] = Cytotoxicity against human Hep2 cells assessed as cell survival fraction at 5 ug/ml after 24 hrs by trypan blue exclusion assay (reference value: 97 to 98%); assay type: cell-based; conditions: HEp-2 cells, read-out: Survival

SMILES	MIC (Escherichia coli) [µg/mL]	MIC (Candida albicans) [µg/mL]	MIC (Klebsiella oxytoca) [µg/mL]	MIC (Nakaseomyces glabratus) [µg/mL]	MIC (Candida tropicalis) [µg/mL]	MIC (Candida parapsilosis) [µg/mL]	MIC (Enterobacter sp.) [µg/mL]	MIC (Proteus mirabilis) [µg/mL]	MIC (Enterococcus faecalis) [µg/mL]	MIC (Pichia kudriavzevii) [µg/mL]	MIC (Staphylococcus aureus) [µg/mL]	MIC ([Candida] sake) [µg/mL]	MIC (Staphylococcus warneri) [µg/mL]	MIC [1] [µg/mL]	further results
C/C(CC(C)C)=N\Nc1nc(-c2ccc(Cl)cc2Cl)cs1	> 256	256 (≈ 748 µM)	> 256	128 (≈ 374 µM)	256 (≈ 748 µM)	256 (≈ 748 µM)	> 256	> 256	> 256	256 (≈ 748 µM)	> 256	256 (≈ 748 µM)	> 256	> 256	
CCC(CC)=NNc1nc(-c2ccc(C)cc2)cs1	> 256	0.5 (≈ 1.83 µM)	> 256	0.25 (≈ 0.914 µM)	2 (≈ 7.32 µM)	2 (≈ 7.32 µM)	> 256	> 256	> 256	2 (≈ 7.32 µM)	> 256	2 (≈ 7.32 µM)	> 256	> 256	viability at 24 h, 50 ug/ml [2]: 67%; CC50 at 24 h [3]: ≥ 100 µg/mL; viability at 24 h, 100 ug/ml [4]: 77%; viability at 24 h, 0.05 ug/ml [5]: 92.2%; viability at 24 h, 0.5 ug/ml [6]: 86%; viability at 24 h, 0.005 ug/ml [7]: 94.6%; viability at 24 h, 10 ug/ml [8]: 72.4%; viability at 24 h, 5 ug/ml [9]: 84%
CC(C)=NNc1nc(-c2ccc(Cl)cc2Cl)cs1	> 256	2 (≈ 6.66 µM)	> 256	2 (≈ 6.66 µM)	4 (≈ 13.3 µM)	8 (≈ 26.6 µM)	> 256	> 256	> 256	8 (≈ 26.6 µM)	> 256	8 (≈ 26.6 µM)	> 256	> 256	
CCCCC/C(C)=N/Nc1nc(-c2ccc(Cl)cc2Cl)cs1	> 256	2 (≈ 5.61 µM)	> 256	2 (≈ 5.61 µM)	4 (≈ 11.2 µM)	16 (≈ 44.9 µM)	> 256	> 256	> 256	4 (≈ 11.2 µM)	> 256	16 (≈ 44.9 µM)	> 256	> 256	
CCC/C(C)=N/Nc1nc(-c2ccc(OC)cc2)cs1	> 256	0.25 (≈ 0.864 µM)	> 256	2 (≈ 6.91 µM)	2 (≈ 6.91 µM)	2 (≈ 6.91 µM)	> 256	> 256	> 256	2 (≈ 6.91 µM)	> 256	2 (≈ 6.91 µM)	> 256	> 256	viability at 24 h, 50 ug/ml [2]: 0%; CC50 at 24 h [3]: 36 µg/mL (≈ 124 µM); viability at 24 h, 100 ug/ml [4]: 0%; viability at 24 h, 0.05 ug/ml [5]: 90%; viability at 24 h, 0.5 ug/ml [6]: 88%; viability at 24 h, 0.005 ug/ml [7]: 92%; viability at 24 h, 10 ug/ml [8]: 75.5%; viability at 24 h, 5 ug/ml [9]: 83%

Further lines, with some results ahead:

MIC (Escherichia coli) [µg/mL]	MIC (Candida albicans) [µg/mL]	MIC (Klebsiella oxytoca) [µg/mL]	MIC (Nakaseomyces glabratus) [µg/mL]	MIC (Candida tropicalis) [µg/mL]	MIC (Candida parapsilosis) [µg/mL]	MIC (Enterobacter sp.) [µg/mL]	MIC (Proteus mirabilis) [µg/mL]	MIC (Enterococcus faecalis) [µg/mL]	MIC (Pichia kudriavzevii) [µg/mL]	MIC (Staphylococcus aureus) [µg/mL]	MIC ([Candida] sake) [µg/mL]	MIC (Staphylococcus warneri) [µg/mL]	SMILES	MIC [1] [µg/mL]	further results
> 256	2 (≈ 5.4 µM)	> 256	4 (≈ 10.8 µM)	4 (≈ 10.8 µM)	32 (≈ 86.4 µM)	> 256	> 256	> 256	4 (≈ 10.8 µM)	> 256	32 (≈ 86.4 µM)	> 256	CCCCCC/C(C)=N/Nc1nc(-c2ccc(Cl)cc2Cl)cs1	> 256	
> 256	64 (≈ 177 µM)	> 256	64 (≈ 177 µM)	256 (≈ 708 µM)	256 (≈ 708 µM)	> 256	> 256	> 256	256 (≈ 708 µM)	> 256	256 (≈ 708 µM)	> 256	CCCCCC/C(C)=N/Nc1nc(-c2ccc(OC)cc2OC)cs1	> 256	
